ChEMBL document CHEMBL1131376, “Steroidal and nonsteroidal sulfamates as potent inhibitors of steroid sulfatase” (J Med Chem, 1998)

Key:
[1] = biological target: T1, Steryl-sulfatase (Homo sapiens) (UniProt P08842); test: In vitro inhibition of Estrone Sulfatase in placental microsomes at a concentration of 100 uM.; details: Placenta
T1 sequence (whole entry): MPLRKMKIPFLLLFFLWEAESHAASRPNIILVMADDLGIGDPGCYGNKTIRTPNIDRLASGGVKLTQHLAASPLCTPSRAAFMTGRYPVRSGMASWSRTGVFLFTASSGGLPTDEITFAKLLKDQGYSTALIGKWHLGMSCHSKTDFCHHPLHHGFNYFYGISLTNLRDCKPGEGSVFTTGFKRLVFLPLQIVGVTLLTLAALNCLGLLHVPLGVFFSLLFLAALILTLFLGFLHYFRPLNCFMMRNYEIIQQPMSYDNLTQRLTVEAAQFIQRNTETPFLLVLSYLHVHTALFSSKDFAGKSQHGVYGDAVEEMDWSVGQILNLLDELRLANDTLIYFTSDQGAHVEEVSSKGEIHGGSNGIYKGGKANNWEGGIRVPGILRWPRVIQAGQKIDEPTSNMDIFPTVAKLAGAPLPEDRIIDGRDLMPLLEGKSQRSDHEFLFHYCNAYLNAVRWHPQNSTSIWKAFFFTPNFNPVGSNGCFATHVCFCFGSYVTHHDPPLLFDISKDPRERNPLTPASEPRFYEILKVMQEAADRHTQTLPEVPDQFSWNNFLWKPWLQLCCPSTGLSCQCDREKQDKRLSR
Outline: (§1)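 Placental microsomes (100 000 g pellet; 125 µg protein/mL) incubated 30 min with [³H]estrone sulfate (4 × 10⁵ dpm) brought to 20 µM with unlabelled substrate, with or without inhibitor. Product extracted into toluene, with [4-¹⁴C]estrone to correct for procedural losses. % inhibition given as mean ± s.d. of triplicates.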

[2] = biological target: T1, Steryl-sulfatase (Homo sapiens); test: In vitro inhibition of Estrone Sulfatase in placental microsomes at a concentration of 50 uM.; details: Placenta; outline: as §1
[3] = biological target: T1, Steryl-sulfatase (Homo sapiens); test: In vitro inhibition of Estrone Sulfatase in intact MCF-7 breast cancer cells at a concentration of 0.1 uM.; assay type: cell-based; details: MCF7
[4] = biological target: T1, Steryl-sulfatase (Homo sapiens); test: In vitro inhibition of Estrone Sulfatase in intact MCF-7 breast cancer cells at a concentration of 1.0 uM.; assay type: cell-based; details: MCF7
[5] = biological target: T1, Steryl-sulfatase (Homo sapiens); test: In vitro inhibition of Estrone Sulfatase in intact MCF-7 breast cancer cells at a concentration of 10 uM.; assay type: cell-based; details: MCF7
[6] = biological target: T1, Steryl-sulfatase (Homo sapiens); test: In vitro inhibition of Estrone Sulfatase in placental microsomes at a concentration of 10 uM.; details: Placenta

inhibition [1] [%] | inhibition [2] [%] | inhibition [3] [%] | inhibition [4] [%] | inhibition [5] [%] | inhibition [6] [%] | SMILES
99 | 97.8 | 42.9 | 85.6 |  |  | Cc1cc(=O)oc2cc(OS(N)(=O)=O)ccc12
< 10 | < 10 | < 10 | < 10 | < 10 | < 10 | Cc1cc(=O)oc2cc(O)c(OS(N)(=O)=O)cc12
47.2 | 36.9 | 11.4 | 68.2 | 99.3 | 19.9 | NS(=O)(=O)Oc1ccc2c(c1)OCC=C2
94.4 | 91.9 | 23.9 | 66 | 90.4 | 78.2 | NS(=O)(=O)Oc1ccc2ccc(=O)oc2c1
34.5 | 33.2 | 49 | 60.6 | 76.2 | < 10 | NS(=O)(=O)Oc1ccc2c(c1)CCC=C2
< 10 | < 10 | 33 | 91 | 99 | < 10 | NS(=O)(=O)Oc1ccc2c(c1)C(=O)CC2
12.5 | < 10 | 51.7 | 56.7 | 78.8 | < 10 | NS(=O)(=O)Oc1ccc2c(c1)CCCC2
12.5 | 11.5 | 9.3 | 46.4 | 75.1 | 17.4 | Cc1c(C)c2ccc(OS(N)(=O)=O)c(C)c2oc1=O
50.3 | 37.7 | 13.5 | 22.6 | 71.3 | 19.6 | NS(=O)(=O)Oc1ccc2c(c1)CCC2=O
< 10 | < 10 | < 10 | 17.4 | 39.1 | < 10 | Cc1cc(=O)oc2ccc(OS(N)(=O)=O)cc12
56.1 | 54.3 | < 10 | 11.7 | 78.1 | 16.1 | NS(=O)(=O)Oc1ccc2c(c1)CCCC2=O
69.9 | 42.9 | 33.8 | 34.1 | 72.1 | < 10 | COc1cc2ccc(=O)oc2cc1OS(N)(=O)=O
96.3 | 94.3 | 9.9 | 28.3 | 71.5 | 79.4 | NS(=O)(=O)Oc1ccc2c(C(F)(F)F)cc(=O)oc2c1
34.4 | 15 | 12 | 30.2 | 28.5 | < 10 | NS(=O)(=O)Oc1ccc2c(c1)OC(=O)CC2
82.1 | 70.6 | < 10 | < 10 | 32.3 | 53.4 | CC1CC(=O)Oc2cc(OS(N)(=O)=O)ccc21 (centres undefined)
< 10 | < 10 | < 10 | 15.5 | 74.1 | < 10 | NS(=O)(=O)Oc1cccc2c1CCC2=O
< 10 | < 10 | < 10 | < 10 | 31.2 | < 10 | Cc1cc(=O)oc2cc(OS(N)(=O)=O)c(OS(N)(=O)=O)cc12
27 | 16.5 | 10.4 | 47.8 | 93.5 | 12.3 | NS(=O)(=O)Oc1ccc2c(c1)C(=O)CCC2

SMILES | inhibition [1] [%] | inhibition [2] [%] | inhibition [3] [%] | inhibition [4] [%] | inhibition [5] [%] | inhibition [6] [%]
Cc1c(C)c2ccc(OS(N)(=O)=O)cc2oc1=O | 99.2 | 98.8 |  |  |  | 96.9
